Legend:
[1] = target: T1, Peroxisome proliferator-activated receptor alpha (Homo sapiens, UniProt Q07869); assay: Agonist activity against human Gal4-fussed PPARalpha in HEK293 cells by luciferase reporter gene assay; type: functional, cell-based
T1 sequence (Q07869 whole entry): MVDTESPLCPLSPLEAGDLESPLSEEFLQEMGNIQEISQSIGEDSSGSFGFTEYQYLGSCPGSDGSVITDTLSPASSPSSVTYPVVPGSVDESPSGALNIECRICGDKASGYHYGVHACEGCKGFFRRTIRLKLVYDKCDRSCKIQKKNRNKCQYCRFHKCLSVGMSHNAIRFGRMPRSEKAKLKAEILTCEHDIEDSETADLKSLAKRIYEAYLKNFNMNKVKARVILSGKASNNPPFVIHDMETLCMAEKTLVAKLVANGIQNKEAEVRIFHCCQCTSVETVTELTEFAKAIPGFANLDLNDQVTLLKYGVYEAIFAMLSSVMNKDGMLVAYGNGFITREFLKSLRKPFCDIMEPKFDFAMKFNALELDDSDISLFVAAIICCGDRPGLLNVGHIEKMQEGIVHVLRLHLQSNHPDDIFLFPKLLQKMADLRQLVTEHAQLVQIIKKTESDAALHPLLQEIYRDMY
Outline: (§1)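 Transactivation assay in HEK293 cells with a luciferase reporter. After cell lysis, luciferin is added and luminescence is read. EC50 is the ligand concentration giving half-maximal fold induction. Maximal efficacy is expressed as % of standards, with fenofibrate at 100 µM = 100% for PPARα and rosiglitazone at 1 µM = 100% for PPARγ. Data are normalized to known agonists at 1 µM.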

[2] = target: T2, Peroxisome proliferator-activated receptor alpha (Homo sapiens) (UniProt Q07869); assay: Agonist activity against human Gal4-fussed PPARalpha by luciferase reporter gene assay relative to finofibrate; type: functional
T2 sequence (whole entry): T1 sequence (Q07869 whole entry)
Outline: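 Gal4-fused human PPARα transactivation in HEK293 cells with a luciferase reporter, read as luminescence after cell lysis and luciferin addition. EC50 is the ligand concentration (µM) giving half-maximal fold induction. Maximal efficacy is expressed as a percentage of fenofibrate at 100 µM (set as 100%). Intrinsic activity is the response at 1 µM as a percentage of the standard at 1 µM.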

[3] = target: T3, Peroxisome proliferator-activated receptor gamma (Homo sapiens, UniProt P37231); assay: Agonist activity against human Gal4-fussed PPARgamma in HEK293 cells by luciferase reporter gene assay; type: functional, cell-based; outline: as §1
T3 sequence (P37231 whole entry): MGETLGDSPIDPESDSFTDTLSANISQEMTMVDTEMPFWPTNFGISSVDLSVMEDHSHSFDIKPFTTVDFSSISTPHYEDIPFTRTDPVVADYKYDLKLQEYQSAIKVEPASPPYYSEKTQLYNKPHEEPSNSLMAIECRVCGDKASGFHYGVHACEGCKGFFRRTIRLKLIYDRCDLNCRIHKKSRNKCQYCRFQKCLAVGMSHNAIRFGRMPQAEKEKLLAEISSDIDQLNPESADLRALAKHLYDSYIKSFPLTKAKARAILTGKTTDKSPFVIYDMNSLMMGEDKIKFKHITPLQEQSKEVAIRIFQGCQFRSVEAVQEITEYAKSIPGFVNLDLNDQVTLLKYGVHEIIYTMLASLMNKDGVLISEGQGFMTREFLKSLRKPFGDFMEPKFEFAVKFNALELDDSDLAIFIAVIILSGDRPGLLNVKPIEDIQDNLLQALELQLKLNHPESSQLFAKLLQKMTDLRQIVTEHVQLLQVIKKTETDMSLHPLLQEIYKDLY

[4] = target: T4, Peroxisome proliferator-activated receptor gamma (Homo sapiens) (UniProt P37231); assay: Agonist activity against human Gal4-fussed PPARgamma by luciferase reporter gene assay relative to rosiglitazone
T4 sequence (whole entry): T3 sequence (P37231 whole entry)

[5] = system: Hamster; assay: Induction of hydrase mRNA level in hamster liver at 10 mg/kg, po after 6 hrs relative to fenofibrate; type: functional, Cricetinae
Outline: (§2)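 Single oral dose of 10 mpk in hamsters, with fenofibrate reference at 100 mpk. Liver PDK4 and HD mRNA measured at 6 h post-dose. Values expressed relative to fenofibrate, set as 100%.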

[6] = system: Hamster; assay: Induction of PDK4 mRNA level in hamster liver at 10 mg/kg, po after 6 hrs relative to fenofibrate; type: functional, Cricetinae; outline: as §2
[7] = system: Hamster; assay: Antidyslipidemic activity in hamster assessed as decrease in triglyceride level at 10 mg/kg, po; type: functional, Cricetinae; set-up: scale not given: the % may be the effect or the level left
Outline: (§3)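 Hamsters kept on high-fat diet for 2 weeks, then dosed 10 mg/kg by oral gavage once daily for 21 days (n = 8). Vehicle: 5% cremophor, 10% NMP, 5% EtOH, 80% water. HDL-c and TG measured at study end. Statistics by Dunnett test, p < 0.05.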

[8] = Half life in Sprague-Dawley rat at 5 mg/kg, iv and 10 mg/kg, po; type: ADME, organism-based; conditions: in vivo
Outline: (§4)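 Male Sprague-Dawley rats (n = 2) given 5 mg/kg IV and 10 mg/kg PO. Vehicle: 10% NMP, 20% PEG-400, 70% potassium phosphate buffer.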

[9] = system: Hamster; assay: Antidyslipidemic activity in hamster assessed as decrease in HDL level at 10 mg/kg, po; type: functional, Cricetinae; set-up: scale not given: the % may be the effect or the level left; outline: as §3
[10] = organism: Cricetulus griseus; assay: Agonist activity at hamster PPARalpha relative to fenofibrate; type: functional
[11] = Volume of distribution at steady state Sprague-Dawley rat at 5 mg/kg, iv and 10 mg/kg, po; type: ADME, organism-based; conditions: in vivo, read-out: Vdss; outline: as §4
[12] = Clearance in Sprague-Dawley rat at 5 mg/kg, iv and 10 mg/kg, po; type: ADME, organism-based; conditions: in vivo; outline: as §4
[13] = Mean retention time in Sprague-Dawley rat at 5 mg/kg, iv and 10 mg/kg, po; type: ADME, organism-based; conditions: in vivo; outline: as §4
[14] = Drug level in hamster liver at 10 mg/kg, po; type: ADME, organism-based; set-up: dose 10 mg/kg, route oral; conditions: cricetinae, in vivo, read-out: Drug uptake
Outline: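 High-fat-fed hamsters (2 weeks on diet), 10 mg/kg po once daily for 21 days (n = 8). Vehicle: 5% cremophor/10% NMP/5% EtOH/80% water. Liver drug level taken 1 h post-dose in the fed state.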

[15] = Agonist activity at hamster PPARalpha; type: functional, Cricetulus griseus
[16] = Oral bioavailability in Sprague-Dawley rat at 10 mg/kg; type: ADME, organism-based; conditions: in vivo
Outline: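 Male Sprague-Dawley rats (n = 2). Oral dose 10 mg/kg, with 5 mg/kg IV for comparison. Vehicle: 10% NMP, 20% PEG-400, 70% potassium phosphate buffer.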

[17] = Drug level in hamster plasma at 10 mg/kg, po; type: ADME, organism-based; set-up: dose 10 mg/kg, route oral; conditions: cricetinae, in vivo, read-out: Drug uptake
Outline: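 High-fat-fed hamsters (2 weeks on diet), 10 mg/kg po once daily for 21 days (n = 8). Vehicle: 5% cremophor/10% NMP/5% EtOH/80% water. Plasma drug level taken in the fasted state at 18 h post-dose.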

SMILES	EC50 [1]	Emax [2]	EC50 [3]	Emax [4]	other results
COC(=O)N(CC(=O)O)Cc1cccc(OCc2coc(-c3ccc(F)cc3)n2)c1	235 nM	88%	> 25000 nM	–	–
COc1ccc(OC(=O)N(CC(=O)O)[C@@H](C)c2cccc(OCc3coc(-c4ccc(Cl)cc4)n3)c2)cc1	66 nM	69%	970 nM	62%	–
COC(=O)N(CC(=O)O)Cc1cccc(OCc2nc(-c3ccc(Cl)cc3)oc2C)c1	–	79%	–	82%	Activity [5]: 277%; Activity [6]: 230%; Activity [7]: 77%; half-life [8]: 3.2 h; Activity [9]: 20%; Emax [10]: 83%; Vd [11]: 0.7 L/kg; clearance [12]: 4.3 mL/min/kg; MRT [13]: 2.8 h
COC(=O)N(CC(=O)O)Cc1cccc(OCc2coc(-c3ccccc3)n2)c1	1230 nM	105%	> 25000 nM	–	–
COC(=O)N(CC(=O)O)Cc1cccc(OCc2csc(-c3ccc(C(F)(F)F)cc3)n2)c1	46.6 nM	73%	3440 nM	73%	Activity [5]: 126%; concentration [14]: 86.8 µM; Activity [6]: 308%; Activity [7]: 72%; half-life [8]: 7.9 h; Activity [9]: 52%; EC50 [15]: 811 nM; Emax [10]: 65%; Vd [11]: 0.3 L/kg; bioavailability [16]: 75%; clearance [12]: 0.5 mL/min/kg; MRT [13]: 6 h
COC(=O)N(CC(=O)O)[C@@H](C)c1cccc(OCc2coc(-c3ccc(Cl)cc3)n2)c1	73 nM	65%	> 8300 nM	189%	–
COC(=O)N(CC(=O)O)Cc1cccc(OCc2csc(-c3ccccc3Cl)n2)c1	> 2500 nM	–	5040 nM	55%	–
Cc1cccc(OC(=O)N(CC(=O)O)[C@@H](C)c2cccc(OCc3coc(-c4ccc(Cl)cc4)n3)c2)c1	22 nM	62%	571 nM	83%	–
COC(=O)N(CC(=O)O)Cc1cccc(OCc2coc(-c3ccc(C(F)(F)F)cc3)n2)c1	68 nM	74%	4810 nM	34%	–
COC(=O)N(CC(=O)O)[C@@H](C)c1cccc(OCc2coc(-c3ccc(C)cc3)n2)c1	87 nM	87%	20700 nM	130%	–
COC(=O)N(CC(=O)O)Cc1cccc(OCc2coc(-c3cccc(C)c3)n2)c1	451 nM	92%	> 25000 nM	–	–
COC(=O)N(CC(=O)O)Cc1cccc(OCc2coc(-c3ccc(Cl)cc3)n2)c1	64 nM	78%	9190 nM	46%	Activity [5]: 192%; concentration [14]: 83.8 µM; Activity [6]: 505%; Activity [7]: 84%; half-life [8]: 4.6 h; Activity [9]: 44%; EC50 [15]: 979 nM; Emax [10]: 84%; Vd [11]: 0.2 L/kg; bioavailability [16]: 75%; clearance [12]: 0.7 mL/min/kg; MRT [13]: 10.7 h; concentration [17]: 72.9 µM
COC(=O)N(CC(=O)O)Cc1cccc(OCc2csc(-c3cccc(Cl)c3)n2)c1	1450 nM	117%	4020 nM	54%	–
COc1cc(OC(=O)N(CC(=O)O)[C@@H](C)c2cccc(OCc3coc(-c4ccc(Cl)cc4)n3)c2)ccc1F	51 nM	64%	1440 nM	74%	–
COC(=O)N(CC(=O)O)Cc1cccc(OCc2coc(-c3ccc(F)cc3F)n2)c1	1090 nM	78%	> 25000 nM	–	–
Cc1ccc(F)c(OC(=O)N(CC(=O)O)[C@@H](C)c2cccc(OCc3coc(-c4ccc(Cl)cc4)n3)c2)c1	471 nM	56%	710 nM	58%	–
C[C@@H](c1cccc(OCc2coc(-c3ccc(Cl)cc3)n2)c1)N(CC(=O)O)C(=O)Oc1ccccc1	145 nM	53%	1690 nM	43%	–
COC(=O)N(CC(=O)O)Cc1cccc(OCc2coc(-c3ccc(F)c(Cl)c3)n2)c1	395 nM	97%	6390 nM	54%	–
COc1cccc(OC(=O)N(CC(=O)O)[C@@H](C)c2cccc(OCc3coc(-c4ccc(Cl)cc4)n3)c2)c1	13 nM	69%	772 nM	95%	Activity [7]: 49%; Activity [9]: 39%; EC50 [15]: 66 nM; Emax [10]: 71%
COC(=O)N(CC(=O)O)Cc1cccc(OCc2csc(-c3ccccc3)n2)c1	304 nM	70%	> 25000 nM	–	–
COC(=O)N(CC(=O)O)Cc1cccc(OCc2csc(-c3ccc(C)cc3)n2)c1	41.8 nM	71%	9290 nM	84%	–
COC(=O)N(CC(=O)O)Cc1cccc(OCc2coc(-c3ccc(C)cc3)n2)c1	29.9 nM	85%	15600 nM	94%	–
COC(=O)N(CC(=O)O)Cc1cccc(OCc2csc(-c3ccc(Cl)cc3)n2)c1	90 nM	90%	4690 nM	35%	–
